Drawing on ChEMBL document CHEMBL1130135, “Use of conformationally restricted benzamidines as arginine surrogates in the design of platelet GPIIb-IIIa receptor antagonists” (J Med Chem, 1997), this text covers IC50 for 22 compounds.

Each structure is given as a SMILES string. Some results are limits rather than exact numbers.

Common to all, as to type: protein-complex assay
For assay [1], the target named is T1, Integrin alpha-IIb/beta-3 (Homo sapiens, UniProt P05106+P08514). Put plainly: Antagonism of fibrinogen binding to a purified human fibrinogen receptor preparation. The essentials:
(§1)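 ELISA on purified human platelet GPIIb-IIIa with biotinylated fibrinogen as the ligand. Bound fibrinogen was detected with alkaline phosphatase-labeled goat anti-biotin and p-nitrophenyl phosphate substrate. Some runs added BSA at 4.5% (w/v) as a stand-in for plasma albumin.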

The target in assay [2] is T1, Integrin alpha-IIb/beta-3. Kind of assay: Inhibition of fibrinogen binding to purified Fibrinogen Receptor preparation in enzyme-linked immunosorbent assay (ELISA). The essentials:
as §1

The next assay concerns the target Integrin alpha-V/beta-3 (Homo sapiens, UniProt P05106+P06756). Kind of assay: Inhibition of adhesive protein binding to alphaV-beta3 vitronectin receptor using ELISA. The essentials:
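Vitronectin receptor ELISA on purified human placenta αvβ3 with biotinylated vitronectin as the ligand. Detection used alkaline phosphatase-labeled goat anti-biotin and p-nitrophenol phosphate. Compounds were tested up to 100 μM.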

Integrin alpha-V/beta-3, sequence (P05106 27-788 limits assumed): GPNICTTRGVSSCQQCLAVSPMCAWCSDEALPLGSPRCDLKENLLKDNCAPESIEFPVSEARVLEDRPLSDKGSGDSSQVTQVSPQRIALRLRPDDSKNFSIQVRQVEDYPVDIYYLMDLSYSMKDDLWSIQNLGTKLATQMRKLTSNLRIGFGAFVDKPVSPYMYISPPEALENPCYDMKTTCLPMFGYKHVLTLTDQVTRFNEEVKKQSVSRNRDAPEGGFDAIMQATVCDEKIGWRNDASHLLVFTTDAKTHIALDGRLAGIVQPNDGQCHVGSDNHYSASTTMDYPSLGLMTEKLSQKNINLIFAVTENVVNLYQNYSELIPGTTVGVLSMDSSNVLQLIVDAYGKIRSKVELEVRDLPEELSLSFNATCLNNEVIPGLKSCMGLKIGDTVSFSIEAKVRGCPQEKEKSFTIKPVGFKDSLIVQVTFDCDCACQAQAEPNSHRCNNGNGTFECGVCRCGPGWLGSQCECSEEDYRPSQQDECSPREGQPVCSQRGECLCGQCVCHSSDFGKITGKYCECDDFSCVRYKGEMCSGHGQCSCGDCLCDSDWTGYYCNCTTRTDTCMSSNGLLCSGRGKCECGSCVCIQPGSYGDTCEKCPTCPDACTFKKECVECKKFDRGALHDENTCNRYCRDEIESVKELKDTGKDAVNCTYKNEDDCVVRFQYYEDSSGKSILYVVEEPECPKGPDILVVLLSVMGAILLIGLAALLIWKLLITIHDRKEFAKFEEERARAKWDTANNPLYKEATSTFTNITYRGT
Integrin alpha-V/beta-3, sequence (P06756 31-889 limits assumed): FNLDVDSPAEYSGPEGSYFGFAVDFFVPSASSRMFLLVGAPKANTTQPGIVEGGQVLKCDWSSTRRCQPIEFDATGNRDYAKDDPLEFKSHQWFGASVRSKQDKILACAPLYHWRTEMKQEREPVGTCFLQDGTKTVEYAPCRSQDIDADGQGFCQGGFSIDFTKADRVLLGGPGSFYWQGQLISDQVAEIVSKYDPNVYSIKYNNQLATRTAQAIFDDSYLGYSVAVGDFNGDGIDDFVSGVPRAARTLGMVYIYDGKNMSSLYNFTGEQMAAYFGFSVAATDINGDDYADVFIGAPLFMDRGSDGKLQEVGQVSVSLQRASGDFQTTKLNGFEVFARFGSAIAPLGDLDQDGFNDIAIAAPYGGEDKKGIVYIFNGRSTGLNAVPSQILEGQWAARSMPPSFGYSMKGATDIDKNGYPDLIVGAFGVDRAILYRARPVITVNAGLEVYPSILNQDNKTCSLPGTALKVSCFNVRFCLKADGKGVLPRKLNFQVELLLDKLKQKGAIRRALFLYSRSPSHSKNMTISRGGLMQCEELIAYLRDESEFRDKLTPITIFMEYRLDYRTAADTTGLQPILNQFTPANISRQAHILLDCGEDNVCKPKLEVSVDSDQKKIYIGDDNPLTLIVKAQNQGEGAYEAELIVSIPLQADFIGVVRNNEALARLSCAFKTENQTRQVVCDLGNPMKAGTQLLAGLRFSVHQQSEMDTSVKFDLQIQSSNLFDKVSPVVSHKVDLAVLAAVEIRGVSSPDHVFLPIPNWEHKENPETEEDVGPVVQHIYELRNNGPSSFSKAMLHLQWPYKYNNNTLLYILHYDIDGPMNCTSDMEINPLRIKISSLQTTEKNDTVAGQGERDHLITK
Integrin alpha-V/beta-3, sequence (P06756 891-1048 limits assumed): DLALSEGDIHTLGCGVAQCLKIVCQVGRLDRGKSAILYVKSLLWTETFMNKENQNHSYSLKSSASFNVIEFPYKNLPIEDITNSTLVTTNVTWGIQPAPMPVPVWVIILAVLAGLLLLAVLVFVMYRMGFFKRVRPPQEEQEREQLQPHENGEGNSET
T1 sequence (P05106 27-788 limits assumed): as the sequence (P05106 27-788 limits assumed) above
T1 sequence (P08514 32-887 limits assumed): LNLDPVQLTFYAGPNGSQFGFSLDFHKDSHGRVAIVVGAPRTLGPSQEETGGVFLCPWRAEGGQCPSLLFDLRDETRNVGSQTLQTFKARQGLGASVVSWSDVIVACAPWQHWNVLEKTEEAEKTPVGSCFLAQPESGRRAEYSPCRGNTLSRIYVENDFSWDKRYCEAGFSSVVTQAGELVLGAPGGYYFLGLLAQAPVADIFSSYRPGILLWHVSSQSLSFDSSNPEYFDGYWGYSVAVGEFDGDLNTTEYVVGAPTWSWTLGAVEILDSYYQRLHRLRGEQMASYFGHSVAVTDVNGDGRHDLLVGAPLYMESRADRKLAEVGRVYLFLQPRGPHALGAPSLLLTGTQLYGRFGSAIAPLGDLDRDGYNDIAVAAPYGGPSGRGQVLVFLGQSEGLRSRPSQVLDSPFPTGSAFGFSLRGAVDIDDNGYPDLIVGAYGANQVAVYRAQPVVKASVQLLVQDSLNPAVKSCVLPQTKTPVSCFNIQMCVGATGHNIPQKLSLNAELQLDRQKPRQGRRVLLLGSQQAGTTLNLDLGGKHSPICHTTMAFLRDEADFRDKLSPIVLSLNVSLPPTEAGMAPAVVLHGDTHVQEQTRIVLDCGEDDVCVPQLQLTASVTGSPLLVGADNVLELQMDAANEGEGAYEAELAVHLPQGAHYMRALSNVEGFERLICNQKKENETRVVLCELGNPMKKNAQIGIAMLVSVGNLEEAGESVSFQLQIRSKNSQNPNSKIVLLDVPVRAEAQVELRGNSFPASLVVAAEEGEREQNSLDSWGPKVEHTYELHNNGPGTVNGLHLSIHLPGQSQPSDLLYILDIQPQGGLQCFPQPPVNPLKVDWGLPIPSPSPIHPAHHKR
T1 sequence (P08514 891-1039 limits assumed): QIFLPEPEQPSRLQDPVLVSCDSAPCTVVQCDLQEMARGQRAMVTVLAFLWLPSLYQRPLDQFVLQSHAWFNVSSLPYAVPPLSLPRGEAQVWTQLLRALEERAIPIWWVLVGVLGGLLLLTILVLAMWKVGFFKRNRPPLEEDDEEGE

On to `Cn1c(C(=O)NCCCCCCC(=O)O)cc2cc(C(=N)N)ccc21`, for which the 50% inhibitory concentration (IC50) in assay [1] is 2.9 µM.

As for `N=C(N)c1ccc2oc(C(=O)NCCCCCCCC(=O)O)cc2c1`, in assay [2], the IC50 stood at 3.3 µM.

At Integrin alpha-V/beta-3, `N=C(N)c1ccc2c(C(=O)NCCCCCCC(=O)O)c[nH]c2c1` showed an IC50 above 100 µM.

`N=C(N)c1ccc2[nH]c(C(=O)NCC(=O)NCCCC(=O)O)cc2c1`: the IC50 in assay [1] was determined as 9.9 µM.

`CCCCCCC(CCCCNC(=O)c1cc2cc(C(=N)N)ccc2[nH]1)CC(=O)O` (stereo not drawn): in assay [1], the half-maximal inhibitory concentration (IC50) is 0.59 µM.

Turning to `N=C(N)c1ccc2[nH]c(C(=O)NCCCC(=O)NCC(=O)O)cc2c1`, the 50% inhibitory concentration (IC50) in assay [1] came to 7.4 µM.

In the case of `N=C(N)c1ccc2cc(C(=O)NCCCCCCC(=O)O)oc2c1`, the IC50 in assay [1] is 1.1 µM. Against the preceding compound, the IC50 is about 6.7-fold lower.

`N=C(N)c1ccc2sc(C(=O)NCCCCCCC(=O)O)cc2c1` came in with a half-inhibitory concentration (IC50) in assay [1] of 0.85 µM. This IC50 and that of the compound before are within 1.5-fold of each other.

As to `N=C(N)c1ccc2c(C(=O)NCCCCCCC(=O)O)[nH]nc2c1`, the IC50 in assay [1] was 0.02 µM; at Integrin alpha-V/beta-3 it was above 100 µM.

On to `N=C(N)c1ccc2[nH]c(C(=O)NCCCCC(CC(=O)O)c3ccccc3)cc2c1` (stereo not drawn), for which the IC50 in assay [1] was found to be 0.46 µM.

As for `N=C(N)c1ccc(OCC(=O)NCCCCCCC(=O)O)cc1`, the 50% inhibitory concentration (IC50) in assay [1] came to 1.1 µM.

Turning to `CC(CCCCNC(=O)c1cc2cc(C(=N)N)ccc2[nH]1)CC(=O)O` (stereo not drawn), in assay [1], the half-maximal inhibitory concentration (IC50) worked out at 0.31 µM.

With `CCC(CCCCCNC(=O)c1cc2cc(C(=N)N)ccc2[nH]1)C(=O)O` (stereo not drawn), in assay [1], the IC50 turned out to be 27 µM.

On to `CCCCC(CCCCNC(=O)c1cc2cc(C(=N)N)ccc2[nH]1)CC(=O)O` (stereo not drawn), for which, in assay [1], the IC50 is 0.79 µM.

The compound `N=C(N)c1ccc2oc(C(=O)NCCCCCCC(=O)O)cc2c1` registered a 50% inhibitory concentration (IC50) at Integrin alpha-V/beta-3 above 100 µM.

Compound `CC(CCCCCNC(=O)c1cc2cc(C(=N)N)ccc2[nH]1)C(=O)O` (stereo not drawn) came in with an IC50 in assay [1] of 6.9 µM.

As for `N=C(N)c1ccc2oc(C(=O)NCCCCCC(=O)O)cc2c1`, in assay [1], the IC50 was determined as 2.3 µM.

In the case of `N=C(N)c1ccc2[nH]c(C(=O)NCc3ccc(CCC(=O)O)cc3)cc2c1`, the IC50 in assay [1] was determined as 4 µM.

For the compound `Cc1c(C(=O)NCCCCCCC(=O)O)[nH]c2ccc(C(=N)N)cc12`, in assay [1], the IC50 is 1.7 µM. This IC50 is about 2.4-fold lower than that of the compound before.

For `N=C(N)c1ccc2[nH]c(C(=O)NCCC(=O)NCCC(=O)O)cc2c1`, the IC50 in assay [1] is 0.76 µM.

`CCC(CCCCNC(=O)c1cc2cc(C(=N)N)ccc2[nH]1)CC(=O)O` (stereo not drawn) gave a 50% inhibitory concentration (IC50) in assay [1] of 0.44 µM.

On to `CN(CCCCCCC(=O)O)C(=O)c1cc2cc(C(=N)N)ccc2[nH]1`, for which the IC50 in assay [1] is 0.34 µM.
